Measurements from ChEMBL document CHEMBL4725350, “2-Oxaadamant-1-yl Ureas as Soluble Epoxide Hydrolase Inhibitors: In Vivo Evaluation in a Murine Model of Acute Pancreatitis” (J Med Chem, 2020).
Active and inactive are the calls of the source. No cut-off for these calls is given here.

Columns and labels:
[1] = Apparent volume of distribution in CD-1 mouse at 1 mg/kg, iv measured up to 24 hrs by LC-MS analysis; assay type: ADME, organism-based; conditions: in vivo
Procedure, shortened: (§1)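 Single dose, 1 mg/kg, given to mice intravenously or intraperitoneally. Parameters are taken from the plasma concentration–time profile: T1/2, Tmax, Cmax, C0 (iv only), AUClast, AUCINF_obs, Vz and Cl. Bioavailability is derived from ip versus iv exposure.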

Mus musculus [2] = assay: Protection against cerulein-induced acute pancreatitis in C57BL/6J mouse assessed as reduction in inflammation at 30 mg/kg administered twice per day for 5 days followed by cerulein addition and measured 24 hrs post-last dose by H and E staining based histological analysis; assay type: functional, organism-based; conditions: time 6.0 day
Procedure, shortened: (§2)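 H&E-stained pancreas sections are scored for edema and inflammation. Groups are control, cerulein and cerulein plus inhibitor, in both the pre-induction and post-induction cerulein acute pancreatitis models in mice.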

Mus musculus [3] = assay: Protection against cerulein-induced acute pancreatitis in C57BL/6J mouse assessed as reduction in TNF-alpha mRNA level at 3 mg/kg administered 24 hrs post-cerulein addition and measured after 24 hrs by Trisure-reagent based RT-PCR analysis; assay type: functional, organism-based
Procedure, shortened: (§3)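 Post-induction (treatment) protocol in C57BL/6J mice. Acute pancreatitis is induced by several cerulein administrations, followed by ip sEH inhibitor at 3 or 30 mg/kg. Pancreatic mRNA of TNF-α, IL-1β, MCP-1 and ATF3 is quantified against control and cerulein-only groups. Mean ± SEM, n = 5 per group.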

Mus musculus [4] = assay: Protection against cerulein-induced acute pancreatitis in C57BL/6J mouse assessed as reduction in edema at 30 mg/kg administered 24 hrs post-cerulein addition and measured after 24 hrs by H and E staining based histological analysis; assay type: functional, organism-based; procedure, shortened: as §2
[5] = Acute toxicity in CD-1 mouse assessed as petechiae at 5 to 80 mg/kg, ip administered daily for 5 days; assay type: organism-based; conditions: in vivo, 120 h, dose 5-80 mg/kg, time 5 day
Procedure, shortened: (§4)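 Mice received the compound intraperitoneally once a day for five consecutive days at 5, 10, 20 and 80 mg/kg. Acute toxicity was judged from body weight during treatment, apparent behaviour problems and the presence of petechiae.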

[6] = AUClast in CD-1 mouse at 1 mg/kg, iv measured up to 24 hrs by LC-MS analysis; assay type: ADME, organism-based; parameters: route intravenous, dose 1 mg/kg, time <=24; conditions: in vivo; procedure, shortened: as §1
Mus musculus [7] = assay: Protection against cerulein-induced acute pancreatitis in C57BL/6J mouse assessed as reduction in IL-1beta mRNA level at 30 mg/kg administered twice per day for 5 days followed by cerulein addition and measured 24 hrs post-last dose by Trisure-reagent based RT-PCR analysis; assay type: functional, organism-based; conditions: time 6.0 day
Procedure, shortened: (§5)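 Pre-induction (prevention) protocol in C57BL/6J mice. Inhibitor is given ip at 30 mg/kg before cerulein induction of acute pancreatitis. Pancreatic mRNA of TNF-α, IL-1β, MCP-1 and ATF3 is compared with control and cerulein-only mice. Mean ± SEM, n = 5 per group.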

[8] = Acute toxicity in CD-1 mouse assessed as effect on body weight at 5 to 80 mg/kg, ip administered daily for 5 days and measured for 5 days; assay type: organism-based; conditions: in vivo, 240 h, dose 5-80 mg/kg, time 10 day; procedure, shortened: as §4
[9] = AUClast in CD-1 mouse at 1 mg/kg, ip measured up to 24 hrs by LC-MS analysis; assay type: ADME, organism-based; parameters: route intraperitoneal, dose 1 mg/kg, time <=24; conditions: in vivo; procedure, shortened: as §1
Mus musculus [10] = assay: Protection against cerulein-induced acute pancreatitis in C57BL/6J mouse assessed as reduction in edema at 30 mg/kg administered twice per day for 5 days followed by cerulein addition and measured 24 hrs post-last dose by H and E staining based histological analysis; assay type: functional, organism-based; conditions: time 6.0 day; procedure, shortened: as §2
[11] = Clearance in CD-1 mouse at 1 mg/kg, iv measured up to 24 hrs by LC-MS analysis; assay type: ADME, organism-based; conditions: in vivo; procedure, shortened: as §1
Mus musculus [12] = assay: Protection against cerulein-induced acute pancreatitis in C57BL/6J mouse assessed as reduction in TNF-alpha mRNA level at 30 mg/kg administered twice per day for 5 days followed by cerulein addition and measured 24 hrs post-last dose by Trisure-reagent based RT-PCR analysis; assay type: functional, organism-based; conditions: time 6.0 day; procedure, shortened: as §5
[13] = Cmax in CD-1 mouse at 1 mg/kg, iv measured up to 24 hrs by LC-MS analysis; assay type: ADME, organism-based; parameters: route intravenous, dose 1 mg/kg, time <=24; conditions: in vivo; procedure, shortened: as §1
[14] = Half life in CD-1 mouse at 1 mg/kg, ip measured up to 24 hrs by LC-MS analysis; assay type: ADME, organism-based; conditions: in vivo; procedure, shortened: as §1
[15] = Half life in CD-1 mouse at 1 mg/kg, iv measured up to 24 hrs by LC-MS analysis; assay type: ADME, organism-based; conditions: in vivo; procedure, shortened: as §1
Mus musculus [16] = assay: Protection against cerulein-induced acute pancreatitis in C57BL/6J mouse assessed as reduction in MCP1 mRNA level at 30 mg/kg administered twice per day for 5 days followed by cerulein addition and measured 24 hrs post-last dose by Trisure-reagent based RT-PCR analysis; assay type: functional, organism-based; conditions: time 6.0 day; procedure, shortened: as §5
[17] = Clearance in CD-1 mouse at 1 mg/kg, ip measured up to 24 hrs by LC-MS analysis; assay type: ADME, organism-based; conditions: in vivo; procedure, shortened: as §1
Mus musculus [18] = assay: Protection against cerulein-induced acute pancreatitis in C57BL/6J mouse assessed as reduction in TNF-alpha mRNA level at 30 mg/kg administered 24 hrs post-cerulein addition and measured after 24 hrs by Trisure-reagent based RT-PCR analysis; assay type: functional, organism-based; procedure, shortened: as §3
Mus musculus [19] = assay: Protection against cerulein-induced acute pancreatitis in C57BL/6J mouse assessed as reduction in IL1-beta mRNA level at 3 mg/kg administered 24 hrs post-cerulein addition and measured after 24 hrs by Trisure-reagent based RT-PCR analysis; assay type: functional, organism-based; procedure, shortened: as §3
Mus musculus [20] = assay: Protection against cerulein-induced acute pancreatitis in C57BL/6J mouse assessed as reduction in inflammation at 30 mg/kg administered 24 hrs post-cerulein addition and measured after 24 hrs by H and E staining based histological analysis; assay type: functional, organism-based; procedure, shortened: as §2
Mus musculus [21] = assay: Protection against cerulein-induced acute pancreatitis in C57BL/6J mouse assessed as reduction in ATF3 mRNA level at 30 mg/kg administered 24 hrs post-cerulein addition and measured after 24 hrs by Trisure-reagent based RT-PCR analysis; assay type: functional, organism-based; procedure, shortened: as §3
[22] = Acute toxicity in CD-1 mouse assessed as effect on behavior at 5 to 80 mg/kg, ip administered daily for 5 days; assay type: organism-based; conditions: in vivo, 120 h, dose 5-80 mg/kg, time 5 day; procedure, shortened: as §4
Homo sapiens [23] = organism: Homo sapiens; assay: Selectivity ratio of inhibition of recombinant human CYP2C19 to IC50 for inhibition of recombinant human soluble epoxide hydrolase
Homo sapiens [24] = organism: Homo sapiens; assay: Selectivity ratio of inhibition of recombinant human CYP3A4 to IC50 for inhibition of recombinant human soluble epoxide hydrolase using 7-BFC as substrate
[25] = Selectivity ratio of inhibition of recombinant human CYP3A4 to IC50 for inhibition of recombinant mouse soluble epoxide hydrolase using 7-BFC as substrate
[26] = Efflux ratio of apparent permeability across basolateral to apical side over apical to basolateral side in human Caco-2 cells at 10 uM measured after 2 hrs by LC-MS/MS analysis
Homo sapiens [27] = organism: Homo sapiens; assay: Selectivity ratio of inhibition of recombinant human CYP2D6 to IC50 for inhibition of recombinant human soluble epoxide hydrolase
[28] = Selectivity ratio of inhibition of recombinant human CYP2C9 to IC50 for inhibition of recombinant mouse soluble epoxide hydrolase
[29] = Apparent permeability across basolateral to apical side in human Caco-2 cells at 10 uM measured after 2 hrs by LC-MS/MS analysis; conditions: caco-2, 2 h
Homo sapiens [30] = organism: Homo sapiens; assay: Selectivity ratio of inhibition of recombinant human CYP2C9 to IC50 for inhibition of recombinant human soluble epoxide hydrolase

## CC(C)S(=O)(=O)N1CCC(NC(=O)NC23CC4CC(CC(C4)O2)C3)CC1
[1]
  Vz: 67.73 L/kg
Mus musculus [2]
  Activity: Active
Mus musculus [3]
  Activity: inactive
Mus musculus [4]
  Activity: Active
[5]
  Activity: Non-Toxic
[6]
  AUClast: 59.1 ng·h/mL
Mus musculus [7]
  Activity: Active
[8]
  Activity: Non-Toxic
[9]
  AUClast: 34.67 ng·h/mL
Mus musculus [10]
  Activity: Active
[11]
  CL: 279.5 mL/min/kg
Mus musculus [12]
  Activity: Active
[13]
  Cmax: 108.33 ng/mL
[14]
  t1/2: 3.02 h
[15]
  t1/2: 2.8 h
Mus musculus [16]
  Activity: Active
[17]
  CL/F: 474 mL/min/kg
Mus musculus [18]
  Activity: Active
Mus musculus [19]
  Activity: inactive
Mus musculus [20]
  Activity: Active
Mus musculus [21]
  Activity: Active
[22]
  Activity: Non-Toxic

## CC(=O)N1CCC(NC(=O)NC23CC4CC(CC(C4)O2)C3)CC1
Homo sapiens [23]
  Selectivity ratio: > 100
Homo sapiens [24]
  Selectivity ratio: > 100
[25]
  Selectivity ratio: > 100
[26]
  efflux ratio at 2 h, 10 µM: 4.3
Homo sapiens [27]
  Selectivity ratio: > 100
[28]
  Selectivity ratio: > 100
[29]
  Papp: 9.45 ×10⁻⁶ cm/s
Homo sapiens [30]
  Selectivity ratio: > 100
